Consider 38 sequences from the array DNA melting data of Ke et al. (doi:10.1101/2024.01.08.574731).

Data set [1] can be described thus: folding enthalpy; higher = less favourable; fluorescence melt of hairpins on a sequencing array, two-state fit. Conditions: sodium 0.088 M. In a few lines:
(§1)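 Cy3 fluorescence of library hairpins on a sequenced MiSeq flow cell, with annealed Cy3 and quencher oligos, was imaged in 50 mM Na-HEPES pH 8.0, 25 mM NaCl in 2.5 °C steps up to 60 °C. Signals were normalised to pre-quench Cy3 and to control variants. Melting temperature and folding enthalpy came from bootstrapped two-state fits, inverse-variance combined over four replicates. Fitted temperatures were raised by 9.35 °C to match UV melts.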

Data set [2] is described as follows: melting temperature; fluorescence melt of hairpins on a sequencing array, two-state fit, raised by 9.35 °C to match UV melts. The note with it: sodium 0.088 M. In a few lines: as §1

For GATCTCTGGGAGATC ((((((...)))))), the folding enthalpy in data set [1] is -34.7 kcal/mol. Also, the Tm in data set [2] is 53.6 °C.
Taken in the same sequence, the figures for GATCTCTGTGGAGATC ((((((....)))))) were -37.1 kcal/mol and 57.2 °C.
GATCTCTTAGAGATC ((((((...)))))): the folding enthalpy in data set [1] was -38.9 kcal/mol. Moreover, the Tm in data set [2] came out at 53.1 °C.
Taken in the same sequence, the figures for GATCTCTTCTGAGATC ((((((....)))))) were -39.8 kcal/mol and 54.7 °C.
Regarding GATCTCTTGTGAGATC ((((((....)))))), the folding enthalpy in data set [1] is -48.6 kcal/mol. In addition, the Tm in data set [2] is 53.1 °C.
For GATCTCTTTAGAGATC ((((((....)))))), in that order: -44.9 kcal/mol and 61.8 °C.
As to GATCTCTTTCGAGATC ((((((....)))))), the folding enthalpy in data set [1] was -28.2 kcal/mol. In data set [2], the Tm was 52.2 °C.
Taken in the same sequence, the figures for GATCTGAATCAGATC ((((((...)))))) were -34 kcal/mol and 44.7 °C.
For GATCTGACAACAGATC ((((((....)))))), in that order: -36.6 kcal/mol and 46.5 °C.
Regarding GATCTGACATCAGATC ((((((....)))))), the folding enthalpy in data set [1] was -33.5 kcal/mol. Also, in data set [2], the Tm was 48.3 °C.
Taken in the same sequence, the figures for GATCTGACGCCAGATC ((((((....)))))) were -33.5 kcal/mol and 48.6 °C.
As for GATCTGACTACAGATC ((((((....)))))), in data set [1], the folding enthalpy is -36.9 kcal/mol. Besides, in data set [2], the Tm came out at 49.5 °C.
On to GATCTGAGGCAGATC ((((((...)))))), for which the folding enthalpy in data set [1] is -31.4 kcal/mol. Besides, in data set [2], the Tm came to 47.5 °C.
For GATCTGAGGGCAGATC ((((((....)))))), in that order: -33.4 kcal/mol and 47.7 °C.
Taken in the same sequence, the figures for GATCTGATACCAGATC ((((((....)))))) were -40.8 kcal/mol and 47.1 °C.
As to GATCTGATTCCAGATC ((((((....)))))), the folding enthalpy in data set [1] was -34 kcal/mol. Also, in data set [2], the Tm is 48.5 °C.
As to GATCTGCAGACAGATC ((((((....)))))), in data set [1], the folding enthalpy was -40 kcal/mol. Moreover, in data set [2], the Tm was determined as 51.2 °C.
For GATCTGCCCACAGATC ((((((....)))))), in that order: -37 kcal/mol and 52.4 °C.
Turning to GATCTGCCCGCAGATC ((((((....)))))), in data set [1], the folding enthalpy is -46.4 kcal/mol. Also, the Tm in data set [2] turned out to be 59.7 °C.
For the sequence GATCTGCGACCAGATC ((((((....)))))), the folding enthalpy in data set [1] was -35 kcal/mol. Besides, the Tm in data set [2] was determined as 46.6 °C.
Taken in the same sequence, the figures for GATCTGCGCACAGATC ((((((....)))))) were -38.3 kcal/mol and 52.8 °C.
Taken in the same sequence, the figures for GATCTGCGCCAGATC ((((((...)))))) were -35.3 kcal/mol and 50.8 °C.
Consider GATCTGCGCTCAGATC ((((((....)))))), for which, in data set [1], the folding enthalpy was -39.7 kcal/mol. Further, the Tm in data set [2] is 49.3 °C.
For GATCTGCGGGCAGATC ((((((....)))))), in that order: -42.9 kcal/mol and 60.7 °C.
With GATCTGCGTTCAGATC ((((((....)))))), the folding enthalpy in data set [1] is -37.5 kcal/mol. The Tm in data set [2] was 48.8 °C.
For GATCTGCTAACAGATC ((((((....)))))), in that order: -37.1 kcal/mol and 50.4 °C.
For the sequence GATCTGCTAGCAGATC ((((((....)))))), the folding enthalpy in data set [1] was -48.5 kcal/mol. In addition, the Tm in data set [2] was 60.9 °C.
Consider GATCTGCTCACAGATC ((((((....)))))), for which the folding enthalpy in data set [1] is -36.9 kcal/mol. Further, the Tm in data set [2] is 51.6 °C.
As to GATCTGCTGACAGATC ((((((....)))))), in data set [1], the folding enthalpy is -39.7 kcal/mol. The Tm in data set [2] came to 50.5 °C.
Taken in the same sequence, the figures for GATCTGCTGCCAGATC ((((((....)))))) were -39.2 kcal/mol and 49.8 °C.
Taken in the same sequence, the figures for GATCTGCTGTCAGATC ((((((....)))))) were -32.2 kcal/mol and 51.6 °C.
For GATCTGGAAGCAGATC ((((((....)))))), in that order: -37.8 kcal/mol and 50.8 °C.
In the case of GATCTGGAGGCAGATC ((((((....)))))), the folding enthalpy in data set [1] was -31.1 kcal/mol. Also, in data set [2], the Tm was found to be 48.1 °C.
As for GATCTGGCACAGATC ((((((...)))))), in data set [1], the folding enthalpy was -38.8 kcal/mol. The Tm in data set [2] stood at 58.4 °C.
Take GATCTGGCACCAGATC ((((((....)))))): the folding enthalpy in data set [1] is -41.3 kcal/mol. The Tm in data set [2] turned out to be 55.1 °C.
GATCTGGCATCAGATC ((((((....)))))): in data set [1], the folding enthalpy is -46.2 kcal/mol. The Tm in data set [2] is 54.6 °C.
For GATCTGGCCACAGATC ((((((....)))))), in that order: -39.6 kcal/mol and 59.8 °C.
Taken in the same sequence, the figures for GATCTGGCGACAGATC ((((((....)))))) were -44.1 kcal/mol and 55.8 °C.
